Assay results reported in ChEMBL document CHEMBL2202989, “New adamantane phenylalkylamines with σ-receptor binding affinity and anticancer activity, associated with putative antagonism of neuropathic pain” (J Med Chem, 2012).

How the values were obtained:
OVCAR-5 [1] = assay: Antitumor activity against human OVCAR5 cells xenografted in SCID mouse assessed as primary tumor growth inhibition at 55 mg/kg, ip administered 5 consecutive days in a week for two cycles measured after 2 cycles relative to control; type: functional; conditions: OVCAR-5, ip, route intraperitoneal, read-out: TGI
Outline: (§1)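 SCID mice carried OVCAR5 xenografts (10^6 cells per inoculum), 16 mice (32 tumors) per group, with ip dosing in 5% Tween 80 from a tumor volume of about 100 mm3. Caliper volume was measured twice weekly and %ΔT/ΔC derived. At termination, primary tumors were weighed and secondary metastases were scored at axillary and bone sites (n = 7−8). Two-tailed t test.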

PC-3 [2] = assay: Induction of apoptosis in human PC3 cells assessed as late apoptosis at 50 uM using annexin V/7-AAD by FACS analysis (reference value: 3 %); type: functional
BXPC-3 [3] = assay: Cell cycle arrest in human BxPC3 cells assessed as accumulation at G2 phase at 0.5 uM after 24 hrs using propidium iodide staining by FACS analysis (reference value: 12 %); type: functional
Outline: (§2)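 Cells were plated 24 h before treatment and exposed for 24 h at final 0.5, 5, 15 and 50 μM in 0.5% DMSO, against vehicle-treated controls. Cells were then trypsinised and fixed in cold ethanol for 3 h at 4 °C. They were stained in a mix of RNase (200 μg/mL) and PI (1 mg/mL) for 45 min at room temperature in the dark. Flow cytometry used 488 nm excitation and 10 000 gated cells. Phase percentages were assigned from DNA content.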

[4] = (§3) Growth inhibition of human HUVEC cells after 48 hrs by SRB assay; type: cell-based; conditions: HUVEC cells
Outline: (§4)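 Cells grown in RPMI 1640 with 5% heat-inactivated FCS, 2 mM L-glutamine and antibiotics, 37 °C, 5% CO2. Seeded at 3500–30000 cells/well and left 24 h before dosing. DMSO solutions added at 10-fold dilutions from 100 to 0.01 μM for 48 h. Cells TCA-fixed and SRB-stained, absorbance read at 540 nm; GI50 derived against the time-zero plate.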

HUVEC = assay: as §3; type: cell-based; conditions: huvec, 48 h; outline: as §4
BXPC-3 [5] = assay: Cell cycle arrest in human BxPC3 cells assessed as accumulation at S phase at 15 uM after 24 hrs using propidium iodide staining by FACS analysis (reference value: 33 %); type: functional; outline: as §2
IGROV-1 [6] = assay: Induction of apoptosis in human IGROV1 cells assessed as cleaved caspase3 containing cells at 5 uM by antibody-based FACS analysis (reference value: 3.9 %); type: functional
PC-3 [7] = assay: Cell cycle arrest in human PC3 cells assessed as accumulation at G1 phase at 0.5 uM after 24 hrs using propidium iodide staining by FACS analysis (reference value: 36 %); type: functional
PC-3 [8] = assay: Cell cycle arrest in human PC3 cells assessed as accumulation at S phase at 0.5 uM after 24 hrs using propidium iodide staining by FACS analysis (reference value: 42 %); type: functional
BXPC-3 [9] = assay: Induction of apoptosis in human BxPC3 cells assessed as healthy cells at 50 uM using annexin V/7-AAD by FACS analysis (reference value: 79 %); type: functional
OVCAR-5 [10] = assay: Antitumor activity against human OVCAR5 cells xenografted in SCID mouse assessed as bone metastasis at 55 mg/kg, ip administered 5 consecutive days in a week for two cycles measured after 2 cycles relative to control; type: functional; conditions: OVCAR-5, ip, route intraperitoneal, read-out: TGI; outline: as §1
IGROV-1 [11] = assay: Cell cycle arrest in human IGROV1 cells assessed as accumulation at G2 phase at 5 uM after 24 hrs using propidium iodide staining by FACS analysis (reference value: 19 %); type: functional
BXPC-3 [12] = assay: Cell cycle arrest in human BxPC3 cells assessed as accumulation at sub G1 phase at 0.5 uM after 24 hrs using propidium iodide staining by FACS analysis (reference value: 9 %); type: functional; outline: as §2
IGROV-1 [13] = assay: Induction of apoptosis in human IGROV1 cells assessed as healthy cells at 5 uM using annexin V/7-AAD by FACS analysis (reference value: 86 %); type: functional
IGROV-1 [14] = assay: Induction of apoptosis in human IGROV1 cells assessed as cleaved caspase3 containing cells at 50 uM by antibody-based FACS analysis (reference value: 3.9 %); type: functional
PC-3 [15] = assay: Cell cycle arrest in human PC3 cells assessed as accumulation at G1 phase at 15 uM after 24 hrs using propidium iodide staining by FACS analysis (reference value: 36 %); type: functional
PC-3 [16] = assay: Induction of apoptosis in human PC3 cells assessed as healthy cells at 50 uM using annexin V/7-AAD by FACS analysis (reference value: 91 %); type: functional
HCT-116 = assay: Growth inhibition of human HCT116 cells after 48 hrs by SRB assay; type: functional; conditions: HCT-116, 48 h; outline: as §4
PC-3 [17] = assay: Induction of apoptosis in human PC3 cells assessed as early apoptosis at 50 uM using annexin V/7-AAD by FACS analysis (reference value: 5 %); type: functional
Outline: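 Cells plated 24 h before treatment, then exposed 24 h to 0.5, 5, 15 or 50 μM compound (final DMSO 0.5%); vehicle controls included. Cells scraped and stained with annexin V-FITC and 7-AAD for 15 min on ice in the dark. Flow cytometry with 488 nm excitation, 10,000 gated cells. Early apoptosis was annexin V+/7-AAD−, late was annexin V+/7-AAD+.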

IGROV-1 [18] = assay: Cell cycle arrest in human IGROV1 cells assessed as accumulation at sub G1 phase at 15 uM after 24 hrs using propidium iodide staining by FACS analysis (reference value: 4 %); type: functional
PC-3 [19] = assay: Cell cycle arrest in human PC3 cells assessed as accumulation at S phase at 5 uM after 24 hrs using propidium iodide staining by FACS analysis (reference value: 42 %); type: functional
BXPC-3 [20] = assay: Induction of apoptosis in human BxPC3 cells assessed as early apoptosis at 15 uM using annexin V/7-AAD by FACS analysis (reference value: 9 %); type: functional
BXPC-3 [21] = assay: Cell cycle arrest in human BxPC3 cells assessed as accumulation at G2 phase at 50 uM after 24 hrs using propidium iodide staining by FACS analysis (reference value: 12 %); type: functional; outline: as §2
BXPC-3 [22] = assay: Induction of apoptosis in human BxPC3 cells assessed as healthy cells at 0.5 uM using annexin V/7-AAD by FACS analysis (reference value: 79 %); type: functional
BXPC-3 [23] = assay: Cell cycle arrest in human BxPC3 cells assessed as accumulation at G1 phase at 0.5 uM after 24 hrs using propidium iodide staining by FACS analysis (reference value: 41 %); type: functional; outline: as §2
PC-3 [24] = assay: Cell cycle arrest in human PC3 cells assessed as accumulation at sub G1 phase at 15 uM after 24 hrs using propidium iodide staining by FACS analysis (reference value: 4 %); type: functional
PC-3 [25] = assay: Cell cycle arrest in human PC3 cells assessed as accumulation at G2 phase at 15 uM after 24 hrs using propidium iodide staining by FACS analysis (reference value: 12 %); type: functional
PC-3 [26] = assay: Induction of apoptosis in human PC3 cells assessed as early apoptosis at 15 uM using annexin V/7-AAD by FACS analysis (reference value: 5 %); type: functional
PC-3 [27] = assay: Induction of apoptosis in human PC3 cells assessed as healthy cells at 0.5 uM using annexin V/7-AAD by FACS analysis (reference value: 91 %); type: functional

## CN1CCN(CCCc2ccc(C(c3ccccc3)C34CC5CC(CC(C5)C3)C4)cc2)CC1 (configuration not stated)
OVCAR-5 [1]
  inhibition in vivo at 55 mg/kg: 46.9%
PC-3 [2]
  Activity: 9%
BXPC-3 [3]
  Activity: 11%
[4]
  GI50 at 48 h: 2980 nM
HUVEC
  LC50: 8.62 µM
  TGI: 5.8 µM
BXPC-3 [5]
  Activity: 27%
IGROV-1 [6]
  Activity: 12.6%
PC-3 [7]
  Activity: 34%
PC-3 [8]
  Activity: 38%
BXPC-3 [9]
  Activity: 12%
OVCAR-5 [10]
  inhibition in vivo at 55 mg/kg: 25%
IGROV-1 [11]
  Activity: 21%
BXPC-3 [12]
  Activity: 11%
IGROV-1 [13]
  Activity: 83%
IGROV-1 [14]
  Activity: 15.8%
PC-3 [15]
  Activity: 25%
PC-3 [16]
  Activity: 43%
HCT-116
  GI50: 3.38 µM
  TGI: 6.05 µM
HCT-116; read-out: LC50 (the source's name)
  CC50: 8.73 nM
PC-3 [17]
  Activity: 15%
IGROV-1 [18]
  Activity: 12%
PC-3 [19]
  Activity: 36%
BXPC-3 [20]
  Activity: 19%
BXPC-3 [21]
  Activity: 9%
BXPC-3 [22]
  Activity: 82%
BXPC-3 [23]
  Activity: 41%
PC-3 [24]
  Activity: 25%
PC-3 [25]
  Activity: 11%
PC-3 [26]
  Activity: 9%
PC-3 [27]
  Activity: 95%
